The record followed here is ChEMBL document CHEMBL1123937, “(5Z)-7-(2,2-Dimethyl-4-phenyl-1,3-dioxan-cis-5-yl)heptenoi c acid: a specific thromboxane A2 receptor antagonist” (J Med Chem, 1987).

The target in experiment [1] is Thromboxane A2 receptor (Oryctolagus cuniculus). The experiment can be described thus: Ability to inhibit U-46,619-induced contraction of isolated strips of rabbit thoracic aorta, which is the measure of thromboxane receptor antagonism. As to conditions: read-out: pA2 (converted).
The species entered for experiment [2] is Rattus norvegicus. Description: Ability to inhibit norepinephrine -induced contraction of isolated strips of rat aorta, […]. It counts as functional. As to conditions: read-out: pA2 (converted).
Experiment [3] is filed under the species Cavia porcellus. The experiment can be described thus: Ability to antagonise the actions of crude SRSA on guinea pig ileum was determined. Type of experiment: functional. As to conditions: read-out: pA2 (converted).
Experiment [4] is filed under the species Cavia porcellus. The experiment can be described thus: Ability to inhibit relaxant effect of PGE-2 on guinea pig trachea was determined. It counts as functional. As to conditions: read-out: pA2 (converted).
The species entered for experiment [5] is Oryctolagus cuniculus. Description: Compound was tested for the antagonist serotonin- and norepinephrine-induced contractions of rabbit aorta. It counts as functional. Put shortly: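 Rabbit aortic strips contracted with serotonin or norepinephrine and tested in the presence of the antagonist at concentrations up to 2×10^-5 M.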
For experiment [6], the species on record is Oryctolagus cuniculus. Description: Ability to inhibit the contractile effect of PGE-2 on rabbit aorta was determined. It counts as functional. As to conditions: read-out: pA2 (converted).
For experiment [7], the species on record is Homo sapiens. Description: Ability to inhibit aggregate formation in human platelets induced by collagen. It counts as functional.
The species named for experiment [8] is Homo sapiens. The experiment can be described thus: Ability to inhibit aggregate formation in human platelets induced by arachidonic acid. It counts as functional.
The target in the next experiment is T1, Thromboxane A2 receptor (Rattus norvegicus, UniProt P34978).
T1 sequence (P34978 whole entry): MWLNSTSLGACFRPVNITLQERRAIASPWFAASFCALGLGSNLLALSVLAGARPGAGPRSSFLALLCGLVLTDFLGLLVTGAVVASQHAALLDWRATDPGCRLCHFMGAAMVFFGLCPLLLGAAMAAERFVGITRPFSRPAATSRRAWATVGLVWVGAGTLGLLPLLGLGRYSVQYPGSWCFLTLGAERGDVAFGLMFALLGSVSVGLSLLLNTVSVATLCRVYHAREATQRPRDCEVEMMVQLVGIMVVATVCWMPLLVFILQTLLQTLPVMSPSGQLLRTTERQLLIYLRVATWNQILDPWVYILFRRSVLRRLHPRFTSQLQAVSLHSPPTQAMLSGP
Description: Ability to inhibit U-46,619-induced contraction of isolated strips of rat aorta, which is the measure of thromboxane receptor antagonism. As to conditions: read-out: pA2 (converted). It counts as functional.

Experiment [9] is filed under the species Rattus norvegicus. The experiment can be described thus: Ability to inhibit the contractile effect of PGD-2 on rat aorta was determined. It counts as functional. As to conditions: read-out: pA2 (converted).
The species entered for experiment [10] is Oryctolagus cuniculus. Description: Ability to inhibit the contractile effect of […] on rabbit aorta was determined. As to conditions: read-out: pA2 (converted). It counts as functional.
The species entered for experiment [11] is Cavia porcellus. The experiment can be described thus: Compound was tested for the concentration that inhibited the bronchoconstriction induced by U 46619 for a period exceeding 2 h. It counts as functional.
The species named for experiment [12] is Cavia porcellus. The experiment can be described thus: Ability to inhibit the contractile effect of PGE-2 on guinea pig trachea. As to conditions: read-out: pA2 (converted). It counts as functional.
For experiment [13], the species on record is Cavia porcellus. The experiment can be described thus: Ability to inhibit the contractile effect of PGF2-alpha on guinea pig trachea. As to conditions: read-out: pA2 (converted).
The species entered for experiment [14] is Cavia porcellus. Description: Inhibition of the response to PGE-2 in guinea pig ileum was determined. It counts as functional. As to conditions: read-out: pA2 (converted).
Experiment [15] deals with thromboxane A2 (TxA2) receptor (Cavia porcellus, UniProt A0A286Y4I8). The experiment can be described thus: Ability to inhibit U-46,619-induced contraction of isolated strips of guinea pig tracheal chain, which is the measure of thromboxane receptor antagonism. It counts as functional. As to conditions: read-out: pA2 (converted).
The species named for experiment [16] is Rattus norvegicus. Description: Inhibition of the response to […] in rat colon was determined. Type of experiment: functional. As to conditions: read-out: pA2 (converted).
The species named for experiment [17] is Homo sapiens. The experiment can be described thus: Compound was tested for the concentration in human platelet -rich plasma that did not modify PGI-2 inhibition of ADP- induced aggregation. Type of experiment: functional.

Some results are limits rather than exact numbers.

As to `O=C(O)CCC/C=C\C[C@@H]1COCO[C@@H]1c1ccccc1`, the Kb in experiment [1] is 0.501 µM.
Turning to `CC1(C)OC[C@H](C/C=C\CCCC(=O)O)[C@@H](c2ccccc2)O1`, in [1], the Kb was more than 20 µM.
Turning to `CC1(C)OC[C@@H](C/C=C\CCCC(=O)O)[C@@H](c2ccccc2)O1`, the Kb in the experiment filed under Rattus norvegicus [2] was more than 20 µM; in the experiment filed under Cavia porcellus [3], more than 20 µM; in the experiment listed under Cavia porcellus [4], more than 20 µM; in the experiment listed under Oryctolagus cuniculus [6] it was 6.76 µM; on Thromboxane A2 receptor, 0.145 µM; in the experiment listed under Rattus norvegicus [9] it was 1.95 µM. Also, the Kb was 1.62 µM in the experiment filed under Oryctolagus cuniculus [10]; 10.5 µM in the experiment listed under Cavia porcellus [12]; 11.2 µM in the experiment filed under Cavia porcellus [13]; more than 20 µM in the experiment listed under Cavia porcellus [14]; 0.263 µM in experiment [15]; 0.501 µM in experiment [1]. Also, in the experiment listed under Rattus norvegicus [16], the Kb was more than 20 µM. In addition, the results for the Concentration in the experiment filed under Oryctolagus cuniculus [5] and in the experiment filed under Homo sapiens [17] were 20 µM and 100 µM, respectively. For the same compound, the KB in the experiment listed under Homo sapiens [7] was 9.12e-06; in the experiment listed under Homo sapiens [8], 1.42e-05. For the same compound, the Activity in the experiment listed under Cavia porcellus [11] is 5 mg/kg.
For `O=C(O)CCC/C=C\C[C@H]1COCO[C@@H]1c1ccccc1`, the Kb in experiment [1] was more than 20 µM.
